Source: PubChem BioAssay (several laboratories)
Dynein transport: inhibitors of GR-EGFP nuclear translocation, primary screen, dynein cargo transport inhibitor project, imaging, high-content, 3617.4 mouse cells | test concentration mostly 20 µM; stimulated with dexamethasone, 1 µM; stronger effect = lower value | 220,000 tested, 0.47% active | z-score, hits read low;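 active means plate z-score of nuclear minus cytoplasmic receptor signal below a set negative limit, without overly bright fluorescence or cell loss, cut at about -3.5 in these data, passing the limit was not always enough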;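 further: z-score of nuclear minus cytoplasmic ring GR-EGFP intensity difference per well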
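Buffer or medium: tet-free, stripped-serum medium; Also added: dexamethasone, 1.0 µM final; Technique: high-content fluorescence imaging after fixation; Times: 48 h induction, 1 h compound, 30 min dex at 37 °C; Read-out: per-cell GR-EGFP intensity, nucleus versus surrounding cytoplasmic ring, well-averaged.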
UPR XBP1 act: activators of adaptive XBP1 UPR arm, primary screen, cell-based, CHO-XBP1 luciferase reporter, luminescence, uHTS. AID 463104, 2010. IRE1-XBP1 UPR activation; percent of tunicamycin response, DMSO as zero. 330,000 tested, 0.33% active. activation, % at 20 µM;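 active means versus positive control, 20 µM dose yields 30% or more activation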;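 further: 100% = tunicamycin at 10 µg/mL and 0% = DMSO only wells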
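Test system: CHO-XBP1 luciferase reporter cells | Buffer or medium: Serum-containing F12 medium, 10% FBS | Schedule: 6 h compound exposure at 37 °C, 5% CO2 | Detection: Steady-Glo luciferase glow luminescence, 10 min after reagent addition | Read-out basis: Activation, % of tunicamycin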
L major viab: Leishmania major promastigote growth inhibition, primary screen | 200,000 tested, 9% active | inhibition, % at 10 µM | Leishmania major promastigotes, resazurin fluorescence viability; in the data active means inhibition above about 50%;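 further: promastigotes grown with compound for 44 hours at 28 °C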
CHOP inh: inhibitors of CHOP promoter induction, primary screen, cell-based, unfolded protein response, luciferase reporter; 220,000 tested, 3.8% active; inhibition, % at 10 µM; CHO-K1 CHOP-promoter luciferase, tunicamycin-induced, 15-18 h;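 active means compounds that reduced the stress-induced luciferase reporter signal by more than about 70% of percent inhibition, limit read from the data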;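 further: 0% = tunicamycin plus vehicle and 100% = wells without tunicamycin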
CHOP UPR activ: activators of apoptotic CHOP UPR arm, primary screen, cell-based, CHO-CHOP luciferase reporter, luminescence, uHTS | UPR activation; percent of tunicamycin response over DMSO baseline | activation, % at 10 µM | 330,000 tested, 0.34% active;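 active means at 10 µM dose, activation of 40% or more, normalized to positive control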;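 further: 100% = tunicamycin at 10 µg/mL and 0% = DMSO alone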
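Test system: CHO-CHOP cells, stable luciferase reporter of PERK-eIF2a-CHOP signalling | Quantity: 500 CHO-CHOP cells per well | Buffer or medium: F12 plus 10% serum | Compound dosing: 10 µM single point, 0.5% DMSO | Schedule: 6 h compound treatment, 37 °C | Signal: Luciferase luminescence | Control set: Tunicamycin high control, DMSO low control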
T cruzi inh: inhibitors of intracellular T. cruzi growth, primary screen, luminescence, NIH3T3 host cells; 300,000 tested, 1.4% active; inhibition, % (no concentration beside the values); AID 1885, 2009; T. cruzi beta-gal in NIH3T3, 90 h;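 active means mean inhibition across valid replicates above about 55%, limit read from the data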;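 further: signal also drops with host cell toxicity which is not excluded here; 0% = plate median of DMSO wells and 100% = zero luminescence signal; higher percent means less beta-gal luminescence so fewer parasites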
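Read-out: Parasite load inhibition, % | Test system: Mouse NIH/3T3 fibroblasts infected with β-gal-expressing T. cruzi Tulahuen C4 | Amount: 5,000 cells/well | Medium: DMEM, 2% fetal bovine serum | Signal: GalScreen β-gal luminescence, detergent lysis, 60 min | Timing: 3 h attach, ≥90 h co-culture | Also added: Tulahuen C4 trypomastigotes, 5000/well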
Numbers without * were called inactive; i = inactive; / = not tested or not shown. The full list was thinned out, with hits kept by preference.

SMILES	Dynein transport	UPR XBP1 act	L major viab	CHOP inh	CHOP UPR activ	T cruzi inh
CCOc1ccc(NC(=O)CC2C(=O)N(c3ccccc3)C(=O)N2CCc2cccs2)cc1 (configuration not stated)	0.015	-3	66*	-3	0	-13
CCOC(=O)c1c(C)oc2c(CN3CCN(C)CC3)c(Br)c(OC)c(O)c12	0.38	3	100*	15	2	-7
CNc1ccccc(-c2ccc3ccccc3n2)c1=O	2.2	0	11	-73	2	1
COc1ccc(N2CS(=O)CC2=O)cc1 (configuration not stated)	2.3	-3	-4	-2	0	-4
COc1ccc(OC)c(CCNC(=O)CN2C(=O)CCSc3ccccc32)c1	/	-3	/	/	-1	-12
Cc1cccc(N2C(=O)C(Oc3ccc(Cl)cc3Cl)C2C=O)c1C (configuration not stated)	-1.4	/	100*	18	/	/
COc1cc(CNn2nnnc2N)cc(Br)c1OCc1c(Cl)cccc1Cl	-0.69	-5	94*	38	-1	-1
CS(=O)(=O)N1CCC(Oc2ccccc2C(=O)N2CCN(CC3CC3)CC2)CC1	-0.47	1	-3	-10	-1	-1
Cc1cc(C)c(C#N)c(N2CCN(Cc3ccccc3)CC2)n1	0.13	-1	17	24	0	11
COc1cc(C(=O)NNC(=S)NC(=O)c2ccccc2C)cc(OC)c1OC	-0.54	-2	-14	23	-2	-5
CC(C)n1c(SCC(=O)Nc2nc3ccccc3s2)nc2c1c(=O)n(C)c(=O)n2C	0.21	4	11	21	3	-14
Cc1ccc([N+](=O)[O-])cc1Nc1nc(N2CCCC2)nc(N2CCCC2)n1	/	-4	/	/	1	1
CN1CCc2c(sc(NC(=O)c3ccc([N+](=O)[O-])o3)c2C(N)=O)C1	/	-4	/	/	37	64*
CC(C)NC(=O)Nc1cccc2c1O[C@H](CN(C)C(=O)NC1CCCCC1)[C@H](C)CN([C@H](C)CO)C2=O	/	-2	/	/	-1	/
Cc1ccc(C2=Nc3ccccc3N=C(c3ccco3)C2)c(O)c1	i	-7	-6	72*	-4	3
O=C(CNC(=O)c1ccccc1F)OCc1nc2ccc(Cl)cc2n1CCO	/	3	/	/	-2	/
CC1(C)CC(=O)N(c2ccc(Cl)cc2Cl)C(=O)C1	/	7	/	/	0	-2
COc1cc(CNCCc2ccccc2)cc(Cl)c1OCc1ccccc1	-0.59	9	91*	1	1	37
CCC(=O)N1CCN(c2ccc(NC(=S)NC(=O)c3ccc(OC)c([N+](=O)[O-])c3)cc2)CC1	0.98	-5	53*	-15	0	3
CC(C)OC(=O)/C(=C\c1cccc2ccccc12)NC(=O)c1ccccc1	0.66	5	91*	30	2	25
CCNc1nc(Oc2ccc(C(=O)OC)cc2)nc(N(C)C)n1	-0.18	-1	3	30	0	-5
OC(CC#CCN1CCCCC1)(c1ccccc1)c1ccccc1	/	-5	/	/	1	6
CCOc1ccc(N(CC(=O)N2CCC(Cc3ccccc3)CC2)S(C)(=O)=O)cc1	-0.25	-3	-3	18	0	6
CCCC(C)c1nnc(NC(=O)c2cc(C(=O)OC)cc([N+](=O)[O-])c2)s1 (configuration not stated)	-0.57	0	97*	51	-2	48
O=C(COc1ccc(F)cc1Cl)Nc1nc(-c2ccccn2)cs1	/	-2	/	/	-1	76*
SMILES	Dynein transport	UPR XBP1 act	L major viab	CHOP inh	CHOP UPR activ	T cruzi inh
COc1ccc(C(c2nnnn2CCc2ccccc2)N2CCN(C3CCCC3)CC2)cc1OC (configuration not stated)	0.22	-2	100*	9	1	-23
CCOc1ccc2nc(NC(=O)C3CCN(S(=O)(=O)c4cnc[nH]4)CC3)sc2c1	-0.67	0	2	-26	1	-3
CCOC(=O)c1c(NC(=O)C[n+]2ccc(N(C)C)cc2)sc(C)c1C	-0.27	-3	84*	6	1	62*
COc1cc(OC)cc(C(=O)N[C@H](C(=O)NC2=NCCS2)C(C)C)c1	/	-3	/	/	2	/
CCc1ccc(N2CC(C(=O)Nc3ccc(S(=O)(=O)NCC4CCCO4)cc3)CC2=O)cc1 (configuration not stated)	/	0	/	/	2	-22
COc1ccc(/C=C2\CCc3ccccc3C2=O)cc1OC	-1.2	6	51*	-6	23	-19
N/C(=N\OC(=O)N1c2ccccc2Sc2ccccc21)c1ccccc1	1	-1	91*	38	3	82*
Cc1ccc(N2C(=O)C3C4C=CC(CNC(=S)N5CCN(c6ccccc6)CC5)(O4)C3C2=O)cc1 (configuration not stated)	-0.43	-3	-4	-2	-1	7
CN(C)c1ccc2c(c1)Sc1cc(N(C)C)ccc1N2C(=O)c1ccccc1	0.094	-3	/	6	1	60*
Nc1c(C(=O)c2ccccc2O)cnn1-c1ccc(S(=O)(=O)N2CCOCC2)cc1[N+](=O)[O-]	2.4	14	-4	-5	3	13
COC(=O)[C@@]12CCCCN1[C@H](c1ccc(-c3ccc(C(C)=O)cc3)cc1)[C@@H]1C(=O)N(C)C(=O)[C@@H]12	/	2	/	/	0	13
CCn1c(=O)cc(SCC(=O)N2CCN(c3ccccn3)CC2)c2ccccc21	0.27	/	5	3	/	21
CCOC(=O)C1(Cc2ccccc2Cl)CCN(S(=O)(=O)N(C)C)CC1	1	0	15	20	2	-2
COc1ccc(NC(=O)CN(C)C(=O)C(C)Oc2ccc(Br)cc2)cc1 (configuration not stated)	/	1	/	/	-1	0
CN(C)CCNC(=O)/C(=C/c1ccc(-c2ccc(Cl)cc2)o1)NC(=O)c1ccccc1	4.6	/	100*	6	/	26
Cc1ccc(-c2oc3ccccc3c(=O)c2O)cc1	0.4	6	-15	72*	6	-5
COC(=O)N/N=C/c1cc(N=Nc2ccccc2Cl)ccc1O	-0.49	5	/	49	3	4
O=[N+]([O-])c1cc(S(=O)(=O)N2CCCC2)ccc1NCCCN1CCOCC1	-0.12	-3	20	9	0	15
CC1CCCN(CCOCCOc2ccc(Br)cc2Cl)C1 (configuration not stated)	0.42	-2	97*	7	0	46
